# Assay outcomes (PubChem BioAssay)
# A selection: hits, their analogues and other compounds. The true share with any hit is near 1.9%.
# MBD2 inh: inhibitors of human MBD2 binding to methylated oligonucleotide; TR-FRET; inhibition, % at 4.4 µM; actives 0.31% (n = 370,000); AID 686964; in the data active means inhibition above about 13%
# DDE Tn6 FP inh: DD(E)-Tn6 binding inhibition, primary FP screen. P02675. Fibrin DD(E) TRITC-Tn6 fluorescence polarization displacement. inhibition, % at 8.3 µM. actives 0.21% (n = 370,000);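 active means inhibition above a per-campaign cutoff: mean of compounds within control limits plus 3 SD, cut at about 15% in these data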;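 further: 0% = median of all compound wells on the plate and 100% = blocking peptide control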
# UHRF1 MBD2 ctr: UHRF1 methyl-DNA binding inhibition | UHRF1 binding to methylated oligo, TR-FRET | Q96T88 | inhibition, % at 4.4 µM | actives 0.75% (n = 370,000); in the data active means inhibition above about 21%;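 further: UHRF1 SRA domain binding a hemimethylated CpG hairpin DNA probe; 0% = median of test compound wells and 100% = reference inhibitor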
# TDP2 inh: TDP2 (human) inhibition, absorbance primary screen | recombinant TDP2, T5PNP hydrolysis, p-nitrophenol absorbance 415 nm | inhibition, % at 12.8 µM | actives 0.34% (n = 370,000) | AID 720702;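 active means inhibition above the mean of all tested compounds plus 3 SD, set per campaign, cut at about 25% in these data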;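 further: 0% = DMSO with enzyme and 100% = buffer with substrate but no TDP2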
# Target sequence (O95551 whole entry, looked up): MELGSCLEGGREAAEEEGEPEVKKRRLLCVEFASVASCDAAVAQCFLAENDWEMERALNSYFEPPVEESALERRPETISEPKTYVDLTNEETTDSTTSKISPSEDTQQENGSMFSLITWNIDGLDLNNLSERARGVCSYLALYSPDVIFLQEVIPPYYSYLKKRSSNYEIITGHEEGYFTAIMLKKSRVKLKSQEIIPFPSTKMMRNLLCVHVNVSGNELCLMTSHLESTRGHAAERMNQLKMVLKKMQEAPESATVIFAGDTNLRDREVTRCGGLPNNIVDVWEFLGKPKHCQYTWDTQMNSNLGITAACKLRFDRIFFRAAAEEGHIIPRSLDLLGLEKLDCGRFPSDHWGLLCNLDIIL
#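 System – recombinant human TDP2 · Amount – 120 nM TDP2 per well · Buffer or medium – Mg2+-containing Tris-HCl buffer, pH 7.5 · Reagent – T5PNP substrate, 5 mM · Dosing – 12.8 µM single point, 1% DMSO · Incubation – 2 h at 37 °C · Measured by – epi absorbance · Read-out basis – percent inhibition · Benchmarks – high control without enzyme, low control DMSO plus TDP2 · Repeats – singlicate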
# LEDGF integ inh: blocks HIV-1 LEDGF/p75-dependent DNA integration | actives 0.64% (n = 370,000) | inhibition, % at 3.7 µM | TR-FRET IN-LEDGF/p75 DNA integration, Eu/Cy5 | AID 743269;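 active means inhibition above the screen-wide mean plus 3 SD, cut at about 13% in these data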;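 further: signal is the Cy5 over europium emission ratio at 671 and 618 nm; 0% = plate median of compound wells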
# Tn7 DDE FP: disrupts Tn7 cyclic peptide binding to fibrin D-Dimer-E complex | FP displacement of FITC-Tn7 peptide from fibrin DD(E); 0% = median of compound wells per plate | actives 0.13% (n = 370,000) | inhibition, % at 8.3 µM | AID 720508 | P02675;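 active means inhibition above the mean of compounds falling within the control limits plus 3 SD of them, cut at about 14% in these data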;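 further: 0% = plate median of compound wells and 100% = 10 µM Aha-Tn7 peptide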
#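 assay system = human clot-derived fibrin DD(E) complex | quantity = Fibrin-DD(E) at 2 µM final | timing = 10 min preincubation, 3 h with tracer, room temperature | signal = fluorescence polarization | measure = percent inhibition | benchmarks = high control wells with 10 µM unlabelled Aha-Tn7 peptide (full inhibition) | replicates = singlicate testing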
# * hit, by the source's call; + = active, no number.
SMILES,MBD2 inh,DDE Tn6 FP inh,UHRF1 MBD2 ctr,TDP2 inh,LEDGF integ inh,Tn7 DDE FP
COC(=O)C[C@@H]1C[C@H]2c3cc(NC(=O)CC4CC4)ccc3O[C@H]2[C@@H](CO)O1,3,-3,1,-2,-2,-4
CCCCCCN1CCN(C2CN(Cc3cn(Cc4cc(C)cc(C)c4)nn3)S(=O)(=O)C2)CC1 (centres undefined),4,2,23*,9,-3,-4
CC(C)(C)S(=O)(=O)N1C[C@@H]2CC(=O)C=C2[C@H]1CCO,2,-1,6,-9,4,-2
CCC(C)CNC(=O)c1oc(=O)c2ccccc2c1-c1ccc(C)cc1 (centres undefined),2,10,2,8,0,5
COCCCNc1nc2cc(OC)c(OC)cc2c2nc(-c3ccccc3)nn12,3,0,1,10,-1,7
CN1C=C/C(=C\c2cc[n+](C)c3ccccc23)c2ccccc21,10,-7,27*,28*,2,-7
COc1ccc(C(=O)Cn2cnc3ccccc3c2=O)c(OC)c1,3,3,3,5,3,5
CC(C)C[C@@H](CNCC(=O)[C@H](C)NC(=O)c1[nH]cnc1C(=O)N[C@@H](C)CN)NC(=O)c1nc[nH]c1C(=O)N[C@@H](C)C(=O)O,12,9,22*,8,-3,12
COC(=O)[C@]12C[C@H](CC(=O)NCc3cccc4ccccc34)C(=O)N(CCC3=CCCCC3)C1=C[C@H](C(C)(C)C)O[C@@H]2C,-2,-2,1,4,-2,6
[O-]/C(=C(\C(=S)Nc1cccc2ccccc12)[n+]1ccccc1)c1ccc(OC(F)F)cc1,1,4,29*,0,-3,5
COCCNC(=O)c1cc(-c2cccc(OC)c2)on1,-6,0,-2,-4,-2,7
O=C(CSc1nnc(CNC(=O)c2ccco2)o1)Nc1ccccc1,4,0,3,-5,-2,-1
CN(C)CCCN1C(=O)c2cccc3c(Br)ccc(c23)C1=O,10,-7,2,-16,3,-3
O=C(N/N=C/c1cc2c(cc1Cl)OCO2)c1cccc(Br)c1,2,0,39*,6,-1,-1
CCOC(=O)CC[C@@]1(C(=O)OCC)C[C@@H](CC(=O)N2CCCC2)C(=O)N2CCCC=C21,-4,1,2,-8,5,-7
C[C@H](O)[C@@H]1C(=O)N2CCc3c([nH]c4c(-c5ccccc5)cccc34)[C@@H]2C[C@@H]1N(C)C(=O)c1ccccc1F,5,-3,-11,1,-5,1
O=C(CCSCc1ccccc1Cl)NC1CCCC1,11,-2,24*,1,-2,-1
Cc1ccc(S(=O)(=O)N/N=C/c2cc(Br)ccc2O)cc1,-4,-5,-2,-10,-6,6
CC(NC(=O)Nc1cccc([N+](=O)[O-])c1)(C(F)(F)F)C(F)(F)F,-4,7,73*,10,1,-11
Cc1cc(NC(=O)CCC(=O)N(CC(=O)NCC2CCCO2)c2cccc(F)c2)no1 (centres undefined),-6,4,0,-8,41*,0
O=C(Nc1cccc(Cl)c1)N1CCOCC1,3,0,3,0,-5,2
Cc1ccc(-c2csc(NC(=O)/C=C/c3ccco3)c2C(=O)O)cc1,1,-2,31*,-1,13,1
N#Cc1sc2nc(C3CC3)cc(-c3ccccc3)c2c1N,-4,6,-1,-1,1,3
CCCCCOC(=O)c1c(N)n(CCOC)c2nc3ccccc3nc12,-6,4,-5,14,5,6
CN1CCN(c2cccc3c2S(=O)(=O)N[C@H](Cc2ccccc2)CO3)CC1,-5,4,1,-17,3,-1
SMILES,MBD2 inh,DDE Tn6 FP inh,UHRF1 MBD2 ctr,TDP2 inh,LEDGF integ inh,Tn7 DDE FP
CC1=CC(c2ccccc2)n2nnnc2N1 (centres undefined),1,3,35*,-6,-1,1
CNc1cccccc1=S,8,-7,15,9,23*,3
CCN(CC)C(=O)CC[C@@H]1CC[C@]2(CCCN(Cc3ccccn3)C2)O1,-8,7,-3,-2,7,3
CC(=NCCc1ccccc1)C1=C(O)CCC1=O,3,6,45*,-3,-1,3
Cc1nn(-c2ccc(C(=O)O)cc2)c(C)c1Cl,-1,5,2,-2,2,3
CN(CCc1ccccc1)C(=O)c1ccc(NC(=O)Cc2ccc(NC(=O)C3CCCN(C(=O)CCc4ccccc4)C3)cc2)cc1 (centres undefined),-6,13,37*,0,-2,4
C[C@@H](CN1C(=O)C(=O)NC[C@@H]1Cc1ccc(O)cc1)NC(=O)Cc1ccccc1,4,-4,1,-9,1,-7
CCOc1cccc(/C=N\NC(=O)Cc2cccs2)c1O,2,3,-1,4,-7,-4
O=C(Cc1ccsc1)NCC(c1ccco1)N1CCCCC1 (centres undefined),-6,4,25*,-9,0,2
Cc1cc(C)c(NC(=O)C2CCCN(S(=O)(=O)c3c(C)noc3/C=C/N(C)C)C2)c(C)c1 (centres undefined),7,4,0,-9,-2,2
CC(C)CN1C(=O)[C@@]2(CC(=O)N(C)C2c2ccccc2)c2cc(-n3cc(-c4ccccc4)nn3)ccc21 (some centres undefined),2,-4,0,-4,-2,-5
CC(=O)Nc1ccc(S(=O)(=O)N2CCN(C(=O)C(=O)c3cccc(C(F)(F)F)c3)CC2)cc1,1,0,1,13,-2,0
CN1CCN(c2ccc3c(c2)Oc2ccccc2CN(Cc2cn(Cc4ccccc4C(F)(F)F)nn2)S3(=O)=O)CC1,0,4,0,-2,-2,6
CCCc1cc2c(OC(=O)CC)c(-c3ccc(C(=O)OCC)o3)c(=O)oc2cc1OC,10,-10,24*,7,3,-2
CCc1cc2c(nc1CC)CCCN2CCOC,2,-2,0,-1,0,5
Cc1ccc(CNC(=O)C2CCCC2)cc1,3,2,2,-2,-3,1
CSc1ccc(C(=O)C2CCCN(C(=O)c3cccnc3SC)C2)cc1 (centres undefined),13,7,26*,12,0,2
